The text below walks through data of ChEMBL document CHEMBL3244238, “In search of anti-Trypanosoma cruzi drugs: new leads from a mouse model” (J Med Chem, 1977).

Data set [1] has as its system Trypanosoma cruzi. Briefly: Antitrypanosomal activity against Trypanosoma cruzi infected in albino CF1 mouse assessed as reduction in number of parasites in blood at 3.25 mg/kg/day, intramuscular treatment started on day 10 of infection up to day 14. The format is functional. The settings on record: for inhibition in vivo at 3.25 mg/kg/day: im. Put shortly:
(§1)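 Male CF1 albino mice (4-10 weeks) were infected ip with 50 000 Brazil-strain trypomastigotes in 0.2 mL Hanks' BSS, pH 7.2. Dosing was intramuscular, twice daily in 0.1% Tween 80/0.5% hydroxyethylcellulose, from day 10 through day 13 pm or day 14 am. Three fourfold-spaced doses were given, 7 mice per dose, with vehicle-only controls. Parasites/mL of blood were counted from day-14 smears.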

Data set [2] deals with Trypanosoma cruzi. Briefly: Antitrypanosomal activity against Trypanosoma cruzi infected in albino CF1 mouse assessed as reduction in number of parasites in blood at 104 mg/kg/day, intramuscular treatment started on day 10 of infection up to day 14. The format is functional. The settings on record: for inhibition in vivo at 104 mg/kg/day: im. The gist of the method:
(§2)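 Male CF1 albino mice (4-10 weeks) infected intraperitoneally with 50 000 Brazil-strain T. cruzi trypomastigotes in Hanks' balanced salt solution, pH 7.2. Dosing was intramuscular, twice daily, from day 10 to day 13 afternoon or day 14 morning. Vehicle was 0.1% Tween 80 + 0.5% hydroxyethylcellulose. Seven mice per dose; dose given as total salt weight. Parasites/mL blood counted from day-14 smears; % suppression versus vehicle controls.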

Data set [3] concerns Trypanosoma cruzi. Briefly: Antitrypanosomal activity against Trypanosoma cruzi infected in albino CF1 mouse assessed as reduction in number of parasites in blood at 26 mg/kg/day, intramuscular treatment started on day 10 of infection up to day 14. The format is functional. The settings on record: for inhibition in vivo at 26 mg/kg/day: im. Put shortly:
as §1

The test system of data set [4] is Trypanosoma cruzi. Briefly: Antitrypanosomal activity against Trypanosoma cruzi infected in albino CF1 mouse assessed as reduction in number of parasites in blood intramuscularly treated daily from day 10 of infection up to day 14. It is filed as functional. The gist of the method: as §1
For data set [5], the system named is Trypanosoma cruzi. Briefly: Potency index, ratio of nifurtimox SD90 to compound SD90 for Trypanosoma cruzi infected in albino CF1 mouse assessed as reduction in number of parasites in blood. The format is functional. Put shortly: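 Index = nifurtimox SD90 ÷ test-compound SD90. SD values were read graphically from log-probit plots of % parasitemia suppression versus dose (mg/kg/day) in intramuscularly treated, T. cruzi-infected CF1 mice. A lower SD level was used when SD90 was unattainable. For salts, doses were given by total weight, and the index was multiplied by the reciprocal of the base fraction.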

Data set [6] has as its system Trypanosoma cruzi. Kind of data set: Antitrypanosomal activity against Trypanosoma cruzi infected in albino CF1 mouse assessed as reduction in number of parasites in blood at 52 mg/kg/day, intramuscular treatment started on day 10 of infection up to day 14. The format is functional. The settings on record: for inhibition in vivo at 52 mg/kg/day: im. The gist of the method:
as §2

The subject of data set [7] is Trypanosoma cruzi. Kind of data set: Antitrypanosomal activity against Trypanosoma cruzi infected in albino CF1 mouse assessed as reduction in number of parasites in blood at 13 mg/kg/day, intramuscular treatment started on day 10 of infection up to day 14. It is filed as functional. The settings on record: for inhibition in vivo at 13 mg/kg/day: im. Put shortly: as §2

In data set [8] the test system is Mus musculus. Briefly: Toxicity in albino CF1 mouse at 104 mg/kg/day, intramuscular treatment started on day 10 of trypanosomal infection up to day 14. The settings on record: in vivo, im. On the set-up: route intramuscular. It is filed as organism-based.

Calls of active or inactive are those of the source. The rule behind the calls is not given here.

Regarding `Nc1ccc(C(c2ccc(N)cc2)c2ccc(N)cc2)cc1`, the inhibition in vivo at 3.25 mg/kg/day in data set [1] was determined as 43%. Further, the inhibition in vivo at 104 mg/kg/day in data set [2] was determined as 52%. The inhibition in vivo at 26 mg/kg/day in data set [3] was 39%.
As to `COc1cc(NC(C)CCN)c2ncccc2c1.Cl` (stereo not drawn), the SD90 in data set [4] was 21.8 mg/kg. In data set [2], the inhibition in vivo at 104 mg/kg/day stood at 100%. Besides, the Ratio in data set [5] is listed as 3.8. The inhibition in vivo at 52 mg/kg/day in data set [6] was found to be 97%. Further, the inhibition in vivo at 13 mg/kg/day in data set [7] was found to be 80%.
As to `COc1cc(NC(C)CCN)c2ncccc2c1/N=N/c1ccc(C(=O)O)cc1` (stereo not drawn), in data set [4], the SD90 is less than 3 mg/kg. Further, in data set [2], the inhibition in vivo at 104 mg/kg/day came out at 100%. In addition, the Ratio in data set [5] is recorded as more than 4. Further, in data set [6], the inhibition in vivo at 52 mg/kg/day was 99%. Moreover, the inhibition in vivo at 13 mg/kg/day in data set [7] was 98%.
Consider `O=C(O)c1[nH]c(=O)[nH]c(=O)c1F`, for which the inhibition entry in data set [2], in data set [6] and in data set [7] was “inactive” throughout.
As for `COc1cc(NC(C)CCN)c2ncc(C)cc2c1.O=P(O)(O)O` (stereo not drawn), in data set [1], the inhibition in vivo at 3.25 mg/kg/day was 92%. Moreover, the SD90 in data set [4] was less than 3.25 mg/kg. Further, in data set [5], the Ratio is recorded as more than 9.2. Further, in data set [7], the inhibition in vivo at 13 mg/kg/day stood at 98%. In addition, the inhibition in vivo at 26 mg/kg/day in data set [3] turned out to be 99%.
As to `NC1(C(=O)O)CCCC1`, the inhibition result in data set [2], in data set [6] and in data set [7] was “inactive” throughout.
Regarding `Nc1nc(N)c2cc(S(=O)(=O)c3ccc4ccccc4c3)ccc2n1`, the inhibition result in data set [2], in data set [6] and in data set [7] was “inactive” in each case.
`COc1cc(NC(C)CCCN)c(OC)c2c(C)ccnc12.O=C(O)c1ccc(O)cc1O` (stereo not drawn): the inhibition entry in data set [2], in data set [6] and in data set [7] was “inactive” in each case.
As for `CCCNCCCCCNc1cc(OC)cc2cccnc12.O=P(O)(O)O`, the SD90 in data set [4] is 43.5 mg/kg. Moreover, the inhibition in vivo at 104 mg/kg/day in data set [2] turned out to be 99%. Moreover, the Ratio in data set [5] stood at 1.2. For the same molecule, the inhibition in vivo at 52 mg/kg/day in data set [6] amounted to 93%. Besides, the inhibition in vivo at 13 mg/kg/day in data set [7] came to 54%.
For the molecule `Cc1cc(NCCCCCCNc2cc(C)nc3ccc(N)cc23)c2cc(N)ccc2n1`, the inhibition result in data set [2], in data set [6] and in data set [7] was “inactive” in each case.
In the case of `Cc1ccc(C[P+](c2ccccc2)(c2ccccc2)c2ccccc2)cc1.[Cl-]`, in data set [1], the inhibition in vivo at 3.25 mg/kg/day came out at 80%. In addition, the SD80 in data set [4] came to 13 mg/kg. The Activity result in data set [8] was “Toxic”. In data set [5], the Ratio turned out to be 3.6. Further, the inhibition in vivo at 26 mg/kg/day in data set [3] was 85%.
`COc1cc(NC(C)CCN)c2nccc(C)c2c1` (stereo not drawn): the inhibition result in data set [2], in data set [6] and in data set [7] was “inactive” in each case. The Ratio entry in data set [5] was “inactive”.
On to `Nc1nc(N)c2c(n1)CCC(S(=O)(=O)c1ccc3ccccc3c1)C2` (stereo not drawn), for which the inhibition entry in data set [2], in data set [6] and in data set [7] was “inactive” each time.
With `c1ccc(C2CN3CCSC3=N2)cc1` (stereo not drawn), the inhibition result in data set [2], in data set [6] and in data set [7] was “inactive” each time.
For `CC(C)NCC1CCc2cc(CO)c([N+](=O)[O-])cc2N1` (stereo not drawn), the inhibition entry in data set [2], in data set [6] and in data set [7] was “inactive” throughout.
`COc1cc(NC(C)CCN)c2nc(C)ccc2c1.Cl.O` (stereo not drawn): the inhibition in vivo at 3.25 mg/kg/day in data set [1] amounted to 38%. Also, the SD80 in data set [4] came to 10.5 mg/kg. For the same molecule, in data set [5], the Ratio stood at 3.9. For the same molecule, the inhibition in vivo at 13 mg/kg/day in data set [7] was 86%. For the same molecule, the inhibition in vivo at 26 mg/kg/day in data set [3] was found to be 82%.
Turning to `COc1cc(NCCCN2CCN(CCCNc3cc(OC)cc4cccnc34)CC2)c2ncccc2c1`, the inhibition result in data set [2], in data set [6] and in data set [7] was “inactive” in each case.
Consider `CCN(CC)CCCCCCNc1cc(OC)cc2c(C)ccnc12`, for which the inhibition entry in data set [1], in data set [7] and in data set [3] was “inactive” each time. For the same molecule, the Ratio result in data set [5] was “inactive”.
For `N=C(N)c1ccc(-c2ccc(-c3ccc(C(=N)N)cc3)o2)cc1`, the inhibition result in data set [2], in data set [6] and in data set [7] was “inactive” in each case.
For the molecule `CC1CS(=O)(=O)CCN1/N=C/c1ccc([N+](=O)[O-])o1` (stereo not drawn) [NIFURTIMOX], the SD90 in data set [4] came out at 41.5 mg/kg. For the same molecule, the inhibition in vivo at 104 mg/kg/day in data set [2] is 99%. For the same molecule, the Ratio in data set [5] is listed as 1. In data set [6], the inhibition in vivo at 52 mg/kg/day was found to be 92%. Moreover, the inhibition in vivo at 13 mg/kg/day in data set [7] amounted to 57%.
In the case of `Nc1ccc(C(c2ccc(N)cc2)c2ccc(N)cc2)cc1.O=C(O)c1cc2ccccc2c(Cc2c(O)c(C(=O)O)cc3ccccc23)c1O`, the SD50 in data set [4] stood at 96 mg/kg. Also, the Ratio in data set [5] stood at 0.3.
As to `Nc1nc(/C=C/c2ccc([N+](=O)[O-])o2)no1`, the inhibition in vivo at 3.25 mg/kg/day in data set [1] stood at 49%. Also, the SD90 in data set [4] was found to be 48.5 mg/kg. Also, the inhibition in vivo at 104 mg/kg/day in data set [2] amounted to 90%. In addition, the Ratio in data set [5] was 1.13. Further, the inhibition in vivo at 26 mg/kg/day in data set [3] was 91%.
`COc1c(NC(C)CCN)cc(OC)c2c(C)ccnc12` (stereo not drawn): the inhibition entry in data set [2], in data set [6] and in data set [7] was “inactive” in each case. For the same molecule, the Ratio entry in data set [5] is “inactive”.
Regarding `CCN(CC)CCCNc1cc(OC)c2nc(C)ccc2c1OC.O=C(O)c1ccc(O)cc1O`, the inhibition entry in data set [2], in data set [6] and in data set [7] was “inactive” in each case.
Consider `COc1cc(NC(C)CCCN)c(OC)c2c(C)cc(C)nc12` (stereo not drawn), for which the inhibition entry in data set [2], in data set [6] and in data set [7] was “inactive” in each case.

One may read the inhibition in vivo as how much of the control response was suppressed.
